# Source: ChEMBL document CHEMBL5032510, “Identification of Novel Fused Heteroaromatics-Based MALT1 Inhibitors by High-Throughput Screening to Treat B Cell Lymphoma” (J Med Chem, 2021)
# The source made the active and inactive calls. The calls are words filed in the database; no cut-off is given here.
# Legend:
# [1] = system: OCI-Ly1; assay: Induction of apoptosis in human OCI-Ly1 cells assessed as late apoptotic cells at 10 uM measured after 24 hrs by Annexin V-FITC/ Propidium iodide staining based flow cytometry (reference value: 0.548%); assay type: functional
# [2] = system: TMD8; assay: Induction of apoptosis in human TMD8 cells assessed as late apoptotic cells at 2 uM measured after 24 hrs by Annexin V-FITC/ Propidium iodide staining based flow cytometry (reference value: 2.19%); assay type: functional
# [3] = target: Nuclear factor NF-kappa-B complex (Homo sapiens) (UniProt Q00653+P19838+Q04206); assay: Inhibition of NF-kappaB signalling in human HBL1 cells assessed as reduction in phosphorylation of IkappaB-alpha at 8 uM preincubated for 30 mins followed by proteosome inhibitor MG-132 addition and measured after 2 hrs by Western blot analysis; assay type: cell-based; details: time 2.5 hrs
# In short: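 HBL1 cells were pretreated with compound (4 and 8 μM) for 30 min, then given 10 μM MG-132 for 2 h. Phospho-IκBα, IκBα and RelB were probed by western blot, with β-actin as loading control. Each lane held 20−75 μg total protein, with chemiluminescent detection.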
# [4] = system: TMD8; assay: Antitumor activity against human TMD8 cells xenografted in NCG mouse assessed as tumor growth inhibition at 30 mg/kg/day, ip measured every 2 days for 13 days by caliper method relative to control; assay type: functional; details: 312 h, time 13 day, read-out: TGI
# [5] = MRT (0 to t) in CD-1 mouse at 1 mg/kg, iv by LC-MS/MS analysis; assay type: ADME, organism-based; details: in vivo
# In short: (§1)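 Male ICR (CD-1) mice (n = 9). Compound formulated in 5% DMSO + 5% Tween-80 in 90% saline and dosed 10 mg/kg po, 1 mg/kg ip or 1 mg/kg iv. Blood drawn from the jugular vein at set time points and held on ice. Plasma separated by centrifugation and stored at −80 °C before parameter derivation.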
# [6] = Induction of apoptosis in human HBL1 cells assessed as early apoptotic cells at 5 uM measured after 24 hrs by Annexin V-FITC/ Propidium iodide staining based flow cytometry (reference value: 4.85%); assay type: functional
# [7] = Induction of apoptosis in human HBL1 cells assessed as dead cells at 5 uM measured after 24 hrs by Annexin V-FITC/ Propidium iodide staining based flow cytometry (reference value: 2.32%); assay type: functional
# [8] = system: HBL1; assay: Induction of apoptosis in human HBL1 cells assessed as increase in cleaved PARP level measured after 12 hrs by Western blot analysis; assay type: functional, cell-based
# In short: (§2)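 HBL1, TMD8 or OCI-LY1 cells were exposed to DMSO or compound for 12 h. Cleaved PARP and caspase-3 were probed by western blot with HRP-conjugated secondary antibodies and chemiluminescent detection. Each lane held 20−75 μg total protein.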
# [9] = Apparent volume of distribution in CD-1 mouse at 1 mg/kg, iv by LC-MS/MS analysis; assay type: ADME, organism-based; details: in vivo, read-out: Vz
# In short: (§3)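 Compound formulated in 5% DMSO + 5% Tween-80 in 90% saline and given to male ICR (CD-1) mice (n = 9) at 10 mg/kg po, 1 mg/kg ip or 1 mg/kg iv. Blood was drawn via the jugular vein at set time points and held on ice. Plasma was separated by centrifugation and stored at −80 °C before PK parameters were derived.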
# [10] = AUC (0 to t) in CD-1 mouse at 1 mg/kg, iv by LC-MS/MS analysis; assay type: ADME, organism-based; parameters: dose 1 mg/kg; details: in vivo; in short: as §3
# [11] = system: TMD8; assay: Induction of apoptosis in human TMD8 cells assessed as dead cells at 5 uM measured after 24 hrs by Annexin V-FITC/ Propidium iodide staining based flow cytometry (reference value: 0 %); assay type: functional
# [12] = system: TMD8; assay: Induction of apoptosis in human TMD8 cells assessed as early apoptotic cells at 5 uM measured after 24 hrs by Annexin V-FITC/ Propidium iodide staining based flow cytometry (reference value: 6.97%); assay type: functional
# [13] = system: TMD8; assay: Induction of apoptosis in human TMD8 cells assessed as early apoptotic cells at 10 uM measured after 24 hrs by Annexin V-FITC/ Propidium iodide staining based flow cytometry (reference value: 6.97%); assay type: functional
# [14] = system: OCI-Ly1; assay: Induction of apoptosis in human OCI-Ly1 cells assessed as dead cells at 10 uM measured after 24 hrs by Annexin V-FITC/ Propidium iodide staining based flow cytometry (reference value: 0.365%); assay type: functional
# [15] = Tmax in CD-1 mouse at 10 mg/kg, po by LC-MS/MS analysis; assay type: ADME, organism-based; details: in vivo; in short: as §1
# [16] = target: T1, Mucosa-associated lymphoid tissue lymphoma translocation protein 1 (Homo sapiens) (UniProt Q9UDY8); assay: Inhibition of MALT1 in human HBL1 cells assessed as decrease in RelB substrate cleavage at 8 uM preincubated for 30 mins followed by proteosome inhibitor MG-132 addition and measured after 2 hrs by Western blot analysis; assay type: cell-based; details: time 2.5 hrs
# T1 sequence (whole entry): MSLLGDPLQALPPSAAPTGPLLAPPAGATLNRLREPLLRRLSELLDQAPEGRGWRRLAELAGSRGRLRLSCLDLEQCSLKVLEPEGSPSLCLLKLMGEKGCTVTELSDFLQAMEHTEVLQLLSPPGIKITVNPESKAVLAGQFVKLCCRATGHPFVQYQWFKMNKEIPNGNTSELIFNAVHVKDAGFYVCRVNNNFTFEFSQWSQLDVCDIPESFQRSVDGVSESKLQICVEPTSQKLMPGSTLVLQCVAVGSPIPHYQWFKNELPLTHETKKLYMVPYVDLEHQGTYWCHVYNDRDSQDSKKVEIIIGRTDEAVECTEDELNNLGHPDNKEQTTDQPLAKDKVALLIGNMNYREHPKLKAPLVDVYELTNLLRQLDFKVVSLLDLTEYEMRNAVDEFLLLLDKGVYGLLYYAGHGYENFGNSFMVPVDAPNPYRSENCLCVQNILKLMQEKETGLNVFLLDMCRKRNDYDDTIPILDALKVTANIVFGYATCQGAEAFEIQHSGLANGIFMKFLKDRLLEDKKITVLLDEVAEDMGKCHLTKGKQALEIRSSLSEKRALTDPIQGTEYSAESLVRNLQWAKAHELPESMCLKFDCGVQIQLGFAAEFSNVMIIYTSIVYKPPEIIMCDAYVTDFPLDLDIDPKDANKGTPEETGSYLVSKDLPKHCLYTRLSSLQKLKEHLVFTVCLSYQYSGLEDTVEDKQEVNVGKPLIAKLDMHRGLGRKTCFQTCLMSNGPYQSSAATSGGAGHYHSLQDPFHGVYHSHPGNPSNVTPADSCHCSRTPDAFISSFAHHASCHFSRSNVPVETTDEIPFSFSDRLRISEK
# In short: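 Cells were grown in RPMI with 10% FBS, 2 mM glutamine and 10 mM HEPES at 37 °C, 5% CO₂. Pretreated 30 min with compound (4 and 8 μM), then 10 μM MG-132 for 2 h. 20−75 μg total protein run on SDS-PAGE, blotted to PVDF, probed for RelB, detected by HRP chemiluminescence. β-actin was the loading control.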
# [17] = system: OCI-Ly1; assay: Induction of apoptosis in human OCI-Ly1 cells assessed as dead cells at 5 uM measured after 24 hrs by Annexin V-FITC/ Propidium iodide staining based flow cytometry (reference value: 0.365%); assay type: functional
# [18] = system: OCI-Ly1; assay: Induction of apoptosis in human OCI-Ly1 cells assessed as increase in cleaved PARP level at 2 to 5 uM measured after 12 hrs by Western blot analysis; assay type: functional, cell-based; details: dose 2-5 µM; in short: as §2
# Chain of Nuclear factor NF-kappa-B complex (Homo sapiens) (P19838 whole entry, looked up): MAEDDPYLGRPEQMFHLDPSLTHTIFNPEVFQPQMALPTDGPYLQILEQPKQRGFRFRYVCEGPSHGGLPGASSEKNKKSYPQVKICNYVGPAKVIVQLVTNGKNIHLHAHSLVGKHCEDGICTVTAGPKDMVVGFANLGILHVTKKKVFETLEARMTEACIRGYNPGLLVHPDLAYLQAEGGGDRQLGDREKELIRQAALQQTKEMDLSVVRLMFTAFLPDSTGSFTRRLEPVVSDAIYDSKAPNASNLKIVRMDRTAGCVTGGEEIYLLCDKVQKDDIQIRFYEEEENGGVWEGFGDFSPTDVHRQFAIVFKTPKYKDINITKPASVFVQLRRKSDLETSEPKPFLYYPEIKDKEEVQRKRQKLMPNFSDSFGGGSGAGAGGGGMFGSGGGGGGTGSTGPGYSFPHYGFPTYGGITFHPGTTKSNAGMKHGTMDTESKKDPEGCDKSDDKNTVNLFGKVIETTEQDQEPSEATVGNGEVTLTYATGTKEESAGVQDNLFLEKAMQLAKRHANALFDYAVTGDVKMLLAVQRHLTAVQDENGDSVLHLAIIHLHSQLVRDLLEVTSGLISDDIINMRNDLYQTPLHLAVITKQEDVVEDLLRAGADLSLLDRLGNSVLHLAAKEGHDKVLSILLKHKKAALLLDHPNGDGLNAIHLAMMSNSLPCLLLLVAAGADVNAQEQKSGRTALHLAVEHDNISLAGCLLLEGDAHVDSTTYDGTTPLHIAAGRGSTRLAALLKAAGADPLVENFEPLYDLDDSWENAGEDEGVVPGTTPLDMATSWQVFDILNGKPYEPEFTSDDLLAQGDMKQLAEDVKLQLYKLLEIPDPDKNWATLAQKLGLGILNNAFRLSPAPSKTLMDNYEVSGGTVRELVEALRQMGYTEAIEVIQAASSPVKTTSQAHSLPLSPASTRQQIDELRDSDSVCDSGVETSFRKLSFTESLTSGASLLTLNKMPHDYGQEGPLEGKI
# Chain of Nuclear factor NF-kappa-B complex (Homo sapiens) (Q00653 whole entry, looked up): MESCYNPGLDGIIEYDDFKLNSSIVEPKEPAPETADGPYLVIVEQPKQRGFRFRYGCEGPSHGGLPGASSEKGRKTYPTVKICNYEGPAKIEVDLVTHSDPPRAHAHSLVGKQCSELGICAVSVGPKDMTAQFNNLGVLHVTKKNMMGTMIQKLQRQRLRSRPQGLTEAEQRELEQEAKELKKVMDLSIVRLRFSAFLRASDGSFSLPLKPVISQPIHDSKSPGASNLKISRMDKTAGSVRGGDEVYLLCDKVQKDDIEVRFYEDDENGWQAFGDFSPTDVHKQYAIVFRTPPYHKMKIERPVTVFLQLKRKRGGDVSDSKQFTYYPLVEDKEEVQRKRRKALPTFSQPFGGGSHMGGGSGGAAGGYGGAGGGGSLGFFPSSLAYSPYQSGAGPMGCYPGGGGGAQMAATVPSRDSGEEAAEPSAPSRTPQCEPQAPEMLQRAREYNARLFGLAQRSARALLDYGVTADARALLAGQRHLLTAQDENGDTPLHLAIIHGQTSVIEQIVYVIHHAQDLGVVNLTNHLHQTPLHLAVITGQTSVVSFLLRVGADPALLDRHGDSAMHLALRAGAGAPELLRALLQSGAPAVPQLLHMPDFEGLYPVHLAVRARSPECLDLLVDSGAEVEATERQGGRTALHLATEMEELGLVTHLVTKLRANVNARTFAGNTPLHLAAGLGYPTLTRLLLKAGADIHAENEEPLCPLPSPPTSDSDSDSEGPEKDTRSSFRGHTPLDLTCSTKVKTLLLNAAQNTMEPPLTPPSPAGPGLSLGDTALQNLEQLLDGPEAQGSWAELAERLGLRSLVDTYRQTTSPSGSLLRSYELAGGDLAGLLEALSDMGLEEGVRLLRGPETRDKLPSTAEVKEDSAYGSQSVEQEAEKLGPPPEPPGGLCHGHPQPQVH
# Chain of Nuclear factor NF-kappa-B complex (Homo sapiens) (Q04206 whole entry, looked up): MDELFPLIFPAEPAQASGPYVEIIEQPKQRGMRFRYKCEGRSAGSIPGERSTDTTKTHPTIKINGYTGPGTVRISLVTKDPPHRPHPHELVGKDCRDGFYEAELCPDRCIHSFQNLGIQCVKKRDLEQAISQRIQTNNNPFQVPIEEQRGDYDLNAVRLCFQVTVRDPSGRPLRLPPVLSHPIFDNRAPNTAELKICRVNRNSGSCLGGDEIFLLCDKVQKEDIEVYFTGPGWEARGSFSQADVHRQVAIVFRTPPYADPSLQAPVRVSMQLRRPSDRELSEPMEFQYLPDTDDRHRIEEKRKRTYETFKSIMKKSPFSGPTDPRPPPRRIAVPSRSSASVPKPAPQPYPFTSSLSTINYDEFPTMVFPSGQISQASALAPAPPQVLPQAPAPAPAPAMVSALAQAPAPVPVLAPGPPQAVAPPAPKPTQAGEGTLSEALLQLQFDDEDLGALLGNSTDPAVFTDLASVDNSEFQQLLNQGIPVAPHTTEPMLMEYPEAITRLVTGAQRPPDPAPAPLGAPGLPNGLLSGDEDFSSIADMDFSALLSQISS
structure (smiles),measurement,setting,value
COc1ccc(OC)c(NC(=O)c2sc(=S)n(-c3ccc(C(F)(F)F)cc3)c2NC(=O)CCl)c1,Activity,[1],1.53%
same,Activity,[2],2.54%
same,inhibition,[3],Active
same,inhibition in vivo at 30 mg/kg/day,[4],31%
same,MRT last,[5],5.66 h
same,Activity,[6],42.1%
same,Activity,[7],1.8%
same,Activity,[8],Dose-Dependent Effect
same,Vd,[9],4.82 L/kg
same,AUC(0-t),[10],1010 ng·h/mL
same,Activity,[11],0.422%
same,Activity,[12],58.9%
same,Activity,[13],53.1%
same,Activity,[14],0.337%
same,Tmax,[15],3 h
same,inhibition,[16],Active
same,Activity,[17],0.204%
same,Activity,[18],inactive
